Assay [1] concerns A2780. In words: Cytotoxicity against human A2780 cells. Type of assay: functional, cell-based. An outline of the steps: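 Run on the human ovarian cancer line A2780 by a previously described protocol, with actinomycin D at 2 μg/mL as the positive control.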
Assay [2] concerns RXF 393. In words: Cytotoxicity against human RXF393 cells. Type of assay: functional. The procedure, abridged: (§1)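 NCI 60-cell-line panel screen over a 5-log dose range; growth inhibition expressed as log GI50. Preceded by an NCI one-dose primary screen on three lines (H460, MCF7, SF-268) reported as growth percentages.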
For assay [3], the system named is T47D. In words: Cytotoxicity against human T47D cells. Format: functional. The procedure, abridged:
as §1

Assay [4] concerns NCI-H460. In words: Cytotoxicity against human H460 cells. Type of assay: functional.
The test system of assay [5] is MCF7. In words: Cytotoxicity against human MCF7 cells. Format: functional.
Assay [6] deals with EKVX. In words: Cytotoxicity against human EKVX cells. Format: functional. The procedure, abridged: as §1
Assay [7] concerns SF-268. The assay can be described thus: Cytotoxicity against human SF268 cells. Format: functional.

Converted amounts (≈) assume the structure as drawn.

By IC50 is commonly meant the concentration needed to halve the response being measured. High values mean weaker potency, low ones greater potency. In assay [1], `CC1(C)CC[C@]2(C)CC[C@]3(C)C(=C[C@@H](O)[C@@H]4[C@@]5(C)[C@H](O)[C@@H](O)[C@H](O)C(C)(C)[C@@H]5CC[C@]43C)[C@@H]2C1` had an IC50 of 27.9 µg/mL (≈ 58.8 µM). On the same count and under the same terms, the same measure for `CC(=O)O[C@@H]1C[C@@]2(C)C(=CC[C@]3(C)[C@@H]2[C@H](O)C=C2[C@@H]4[C@@H](C)[C@H](C)CC[C@]4(C)CC[C@]23C)C(C)(C)[C@H]1O`: 34.2 µg/mL (≈ 68.6 µM); for `CC(=O)O[C@H]1[C@H](O)[C@@H](O)[C@]2(C)[C@H]3C(=O)C=C4[C@@H]5[C@@H](C)[C@H](C)CC[C@]5(C)CC[C@@]4(C)[C@]3(C)CC[C@H]2C1(C)C`: 26 µg/mL (≈ 50.5 µM); for `CC(=O)O[C@H]1[C@H](O)[C@@H](O)[C@]2(C)C3=CC=C4[C@@H]5[C@@H](C)[C@H](C)CC[C@]5(C)CC[C@@]4(C)[C@]3(C)CC[C@H]2C1(C)C`: 37.5 µg/mL (≈ 75.2 µM). On the same count and under the same terms, the same measure for `CC(=O)O[C@H]1[C@H](O)[C@@H](O)[C@]2(C)C3=CC=C4[C@@H]5CC(C)(C)CC[C@]5(C)CC[C@@]4(C)[C@]3(C)CC[C@H]2C1(C)C`: 36.9 µg/mL (≈ 74 µM). Same read-out and setting: the same measure for `CC(=O)O[C@H]1[C@H](O)C[C@]2(C)C3=CC=C4[C@@H]5[C@@H](C)[C@@](C)(O)CC[C@]5(C)CC[C@@]4(C)[C@]3(C)CC[C@H]2C1(C)C`: 33.3 µg/mL (≈ 66.8 µM). `CC(=O)O[C@H]1[C@H](O)[C@@H](O)[C@]2(C)[C@H]3[C@H](O)C=C4[C@@H]5[C@@H](C)[C@H](C)CC[C@]5(C)CC[C@@]4(C)[C@]3(C)CC[C@H]2C1(C)C` gave an IC50 in assay [1] of 32.5 µg/mL (≈ 62.9 µM). A word on the GI50: it is the concentration giving 50% growth inhibition. A high value points to less potent growth inhibition. In the case of `C[C@H]1[C@H](C)CC[C@]2(C)CC[C@]3(C)C(=C[C@@H](O)[C@@H]4[C@@]5(C)[C@H](O)[C@@H](O)[C@H](O)C(C)(C)[C@@H]5CC[C@]43C)[C@H]12`, the GI50 is 363 nM in assay [2], 18600 nM in assay [3] and 21.9 nM in assay [6]. The figures for the Activity in assay [4], in assay [5] and in assay [7] were -45%, -25% and 18%, respectively. This compound also gave an IC50 in assay [1] of 27.7 µg/mL (≈ 58.3 µM). Regarding `C[C@H]1[C@H](C)[C@H]2C3=C[C@@H](O)[C@@H]4[C@@]5(C)CC[C@H](O)C(C)(C)[C@@H]5CC[C@@]4(C)[C@]3(C)CC[C@@]2(C)C[C@H]1O` [SALVISTAMINEOL], the IC50 in assay [1] stood at 21 µg/mL (≈ 45.8 µM). In the case of `CC(=O)O[C@H]1[C@H](O)[C@@H](O)[C@]2(C)[C@H]3[C@H](O)C=C4[C@@H]5CC(C)(C)CC[C@]5(C)CC[C@@]4(C)[C@]3(C)CC[C@H]2C1(C)C`, the concentration for half-maximal inhibition (IC50) in assay [1] stood at 38.5 µg/mL (≈ 74.5 µM).

Compound `CC1(C)C[C@H]2C3=C[C@@H](O)[C@@H]4[C@@]5(C)CC[C@H](O)C(C)(C)[C@@H]5CC[C@@]4(C)[C@@]3(C)CC[C@@]2(C)C[C@H]1O` [SALVINEMOROL] had a 50% inhibitory concentration (IC50) in assay [1] of 8.6 µg/mL (≈ 18.7 µM).

The values are drawn from ChEMBL document CHEMBL1146470, “Highly hydroxylated triterpenes from Salvia kronenburgii” (J Nat Prod, 2004).
